Results reported in ChEMBL document CHEMBL1165950, “Design and synthesis of new potent anticancer pyrazoles with high FLT3 kinase inhibitory selectivity” (Bioorg Med Chem, 2010).

Key:
Format in all cases: functional
SK-OV-3 = assay: Cytotoxicity against human SKOV3 cells assessed as cell growth at 100 nM after 48 hrs by sulforhodamine B assay; details: SK-OV-3, 48 h, read-out: Activity
SNB-19 [1] = assay: Cytotoxicity against human SNB19 cells assessed as cell growth at 100 nM after 48 hrs by sulforhodamine B assay; details: SNB-19, 48 h, read-out: Activity
K562 [2] = assay: Cytotoxicity against human K562 cells assessed as cell growth at 0.001 uM after 48 hrs by sulforhodamine B assay; details: K562, 48 h, read-out: Activity
MOLT-4 [3] = assay: Cytotoxicity against human MOLT4 cells assessed as cell growth at 100 nM after 48 hrs by sulforhodamine B assay; details: MOLT-4, 48 h, read-out: Activity
HOP-92 = assay: Growth inhibition of human HOP92 cells after 48 hrs by sulforhodamine B assay; details: HOP-92, 48 h; for CC50: read-out: LC50 (the source's name)
In short: (§1)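 NCI 60-cell screen, five-dose mode. Cells grown in RPMI 1640 with 5% FBS and 2 mM L-glutamine and plated at 5000-40,000 cells/well according to doubling time. After 24 h preincubation, a Tz plate was TCA-fixed. Five concentrations (10-fold or 1/2 log dilutions) were applied for 48 h at 37 °C. SRB staining read at 515 nm. IC50 taken from [(Ti-Tz)/(C-Tz)]×100 = 50.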

MDA-MB-435 = assay: Cytotoxicity against human MDA-MB-435 cells assessed as cell growth at 1 uM after 48 hrs by sulforhodamine B assay; details: MDA-MB-435, 48 h, read-out: Activity
[4] = Cytotoxicity against human Hs 578T cells assessed as cell growth at 10 uM after 48 hrs by sulforhodamine B assay; details: read-out: Activity
MDA-MB-468 [5] = assay: Cytotoxicity against human MDA-MB-468 cells assessed as cell growth at 10 uM after 48 hrs by sulforhodamine B assay; details: MDA-MB-468, 48 h, read-out: Activity
SK-MEL-2 [6] = assay: Cytotoxicity against human SK-MEL-2 cells assessed as cell growth at 10 uM after 48 hrs by sulforhodamine B assay; details: SK-MEL-2, 48 h, read-out: Activity
T47D [7] = assay: Cytotoxicity against human T47D cells assessed as cell growth at 1 uM after 48 hrs by sulforhodamine B assay; details: read-out: Activity
M14 = assay: Cytotoxicity against human M14 cells assessed as cell growth at 1 uM after 48 hrs by sulforhodamine B assay; details: M14, 48 h, read-out: Activity
Malme-3M = assay: Cytotoxicity against human MALME-3M cells assessed as cell growth at 0.01 uM after 48 hrs by sulforhodamine B assay; details: read-out: Activity
SW-620 = assay: Cytotoxicity against human SW620 cells assessed as cell growth at 10 uM; details: read-out: Activity
In short: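 NCI-60 screen: cells grown in RPMI 1640 with 5% FBS and 2 mM L-glutamine, plated at 5000–40,000 cells/well according to doubling time, and preincubated 24 h at 37 °C, 5% CO2. The single 10 µM dose (DMSO stock) was added, then incubated 48 h. Cells were TCA-fixed and stained with 0.4% SRB, read at 515 nm, and growth % calculated against time-zero and control plates.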

MDA-MB-468 [8] = assay: Cytotoxicity against human MDA-MB-468 cells assessed as cell growth at 1 uM after 48 hrs by sulforhodamine B assay; details: MDA-MB-468, 48 h, read-out: Activity
NCI-H23 = assay: Cytotoxicity against human NCI-H23 cells assessed as cell growth at 0.01 uM after 48 hrs by sulforhodamine B assay; details: NCI-H23, 48 h, read-out: Activity
T47D [9] = assay: Cytotoxicity against human T47D cells assessed as cell growth at 0.01 uM after 48 hrs by sulforhodamine B assay; details: read-out: Activity
TK-10 = assay: Cytotoxicity against human TK10 cells assessed as cell growth at 100 nM after 48 hrs by sulforhodamine B assay; details: TK-10, 48 h, read-out: Activity
SN12C = assay: Cytotoxicity against human SN12C cells assessed as cell growth at 100 nM after 48 hrs by sulforhodamine B assay; details: read-out: Activity
K562 [10] = assay: Cytotoxicity against human K562 cells assessed as cell growth at 100 nM after 48 hrs by sulforhodamine B assay; details: K562, 48 h, read-out: Activity
MOLT-4 [11] = assay: Growth inhibition of human MOLT4 cells after 48 hrs by sulforhodamine B assay; details: MOLT-4, 48 h; in short: as §1
SNB-19 [12] = assay: Growth inhibition of human SNB19 cells after 48 hrs by sulforhodamine B assay; details: SNB-19, 48 h; for CC50: read-out: LC50 (the source's name); in short: as §1
OVCAR-4 = assay: Cytotoxicity against human OVCAR4 cells assessed as cell growth at 0.001 uM after 48 hrs by sulforhodamine B assay; details: OVCAR-4, 48 h, read-out: Activity
SK-MEL-2 [13] = assay: Growth inhibition of human SK-MEL-2 cells after 48 hrs by sulforhodamine B assay; details: SK-MEL-2, 48 h; for CC50: read-out: LC50 (the source's name); in short: as §1
NCI-H322M = assay: Cytotoxicity against human NCI-H322M cells assessed as cell growth at 1 uM after 48 hrs by sulforhodamine B assay; details: read-out: Activity
A549 = assay: Cytotoxicity against human A549 cells assessed as cell growth at 10 uM after 48 hrs by sulforhodamine B assay; details: A549, 48 h, read-out: Activity
In short: (§2)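 NCI-60 five-dose screen. Cells were grown in RPMI 1640 with 5% FBS and 2 mM L-glutamine, plated at 5000–40,000 cells/well and preincubated for 24 h. Time-zero plates were TCA-fixed. DMSO-solubilized drug was added at five concentrations (10-fold or ½-log serial dilutions) for 48 h at 37 °C, 5% CO2. Cells were TCA-fixed, stained with 0.4% SRB and read at 515 nm. Percent growth used time-zero, control and test absorbances.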

ACHN = assay: Cytotoxicity against human ACHN cells assessed as cell growth at 0.001 uM after 48 hrs by sulforhodamine B assay; details: read-out: Activity; in short: as §2
HL-60(TB) = assay: Cytotoxicity against human HL-60(TB) cells assessed as cell growth at 10 uM after 48 hrs by sulforhodamine B assay; details: HL-60, 48 h, read-out: Activity
In short: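 NCI 60-cell panel. Cells are grown in RPMI 1640 with 5% FBS and 2 mM L-glutamine, seeded at 5000–40,000 cells/well according to doubling time, and preincubated 24 h. Time-zero plates are TCA-fixed. Compound from DMSO stock is given at five 10-fold or 1/2-log concentrations for 48 h at 37 °C, 5% CO2. Suspension cells are fixed with 80% TCA (final 16%) and SRB-stained, with absorbance at 515 nm. Percent growth is derived from Tz, control and test readings.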

UACC-257 = assay: Cytotoxicity against human UACC257 cells assessed as cell growth at 100 nM after 48 hrs by sulforhodamine B assay; details: UACC-257, 48 h, read-out: Activity
LOX IMVI = assay: Cytotoxicity against human LOXIMVI cells assessed as cell growth at 0.01 uM after 48 hrs by sulforhodamine B assay; details: read-out: Activity

SMILES | growth at 0.1 µM (SK-OV-3) [%] | growth at 0.1 µM (SNB-19 [1]) [%] | growth at 0.001 µM (K562 [2]) [%] | growth at 0.1 µM (MOLT-4 [3]) [%] | GI50 (HOP-92) [µM] | TGI (HOP-92) [µM] | CC50 (HOP-92) [µM] | growth at 1 µM (MDA-MB-435) [%] | growth at 10 µM [4] [%] | growth at 10 µM (MDA-MB-468 [5]) [%] | growth at 10 µM (SK-MEL-2 [6]) [%] | growth at 1 µM (T47D [7]) [%] | growth at 1 µM (M14) [%] | growth at 0.01 µM (Malme-3M) [%] | growth at 10 µM (SW-620) [%] | growth at 1 µM (MDA-MB-468 [8]) [%] | growth at 0.01 µM (NCI-H23) [%] | growth at 0.01 µM (T47D [9]) [%] | growth at 0.1 µM (TK-10) [%] | growth at 0.1 µM (SN12C) [%] | other results
COc1cc(C)cc(-c2c(-c3ccnc(-c4ccc(N(C)C)cc4)c3)cnn2CC#N)c1 | 37 | 27 | 104 | 9 | < 0.01 | 0.0553 | > 100 | -29 | 16 | -59 | 10 | 19 | -9 | 34 | 16.6 | -57 | 67 | 36 | 44 | 28 | growth at 0.1 µM (K562 [10]): 7%; GI50 (MOLT-4 [11]): 0.271 µM; LC50 (MOLT-4 [11]): > 100 µM; GI50 (SNB-19 [12]): 0.362 µM; TGI (SNB-19 [12]): > 100 µM; CC50 (SNB-19 [12]): > 100 µM; growth at 0.001 µM (OVCAR-4): 92%; GI50 (SK-MEL-2 [13]): 0.204 µM; TGI (SK-MEL-2 [13]): > 100 µM; CC50 (SK-MEL-2 [13]): > 100 µM; growth at 1 µM (NCI-H322M): 34%; growth at 10 µM (A549): 4%; growth at 0.001 µM (ACHN): 98%; growth at 10 µM (HL-60(TB)): -20%; growth at 0.1 µM (UACC-257): 41%; growth at 0.01 µM (LOX IMVI): 39%
COc1cc(C)cc(-c2c(-c3ccnc(-c4ccc(C(C)=O)cc4)c3)cnn2CC#N)c1 | 102 | 99 | 81 | 81 | 1.46 | 7.56 | > 100 | 17 | -27 | -55 | 20 | -9 | -19 | 93 | 56.1 | -48 | 95 | 92 | 111 | 92 | growth at 0.1 µM (K562 [10]): 47%; GI50 (MOLT-4 [11]): 2.63 µM; LC50 (MOLT-4 [11]): > 100 µM; TGI (MOLT-4 [11]): > 100 µM; GI50 (SNB-19 [12]): > 100 µM; TGI (SNB-19 [12]): > 100 µM; CC50 (SNB-19 [12]): > 100 µM; growth at 0.001 µM (OVCAR-4): 102%; GI50 (SK-MEL-2 [13]): 5.88 µM; TGI (SK-MEL-2 [13]): > 100 µM; CC50 (SK-MEL-2 [13]): > 100 µM; growth at 1 µM (NCI-H322M): 69%; growth at 10 µM (A549): 30%; growth at 0.001 µM (ACHN): 100%; growth at 10 µM (HL-60(TB)): -3%; growth at 0.1 µM (UACC-257): 81%; growth at 0.01 µM (LOX IMVI): 105%
Cc1cc(O)cc(-c2nn(CC#N)cc2-c2ccnc(-c3ccc(N(C)C)cc3)c2)c1 | 101 | 93 | 100 | 89 | 3.03 | 46.8 | > 100 | -49 | -32 | -61 | -46 | 5 | -39 | 92 | 25 | -50 | 96 | 90 | 125 | 91 | growth at 0.1 µM (K562 [10]): 80%; GI50 (MOLT-4 [11]): 3.17 µM; LC50 (MOLT-4 [11]): > 100 µM; TGI (MOLT-4 [11]): 46 µM; GI50 (SNB-19 [12]): 4.54 µM; TGI (SNB-19 [12]): 43.9 µM; CC50 (SNB-19 [12]): > 100 µM; growth at 0.001 µM (OVCAR-4): 104%; GI50 (SK-MEL-2 [13]): 4.15 µM; TGI (SK-MEL-2 [13]): 15.8 µM; CC50 (SK-MEL-2 [13]): > 100 µM; growth at 1 µM (NCI-H322M): 38%; growth at 10 µM (A549): -8%; growth at 0.001 µM (ACHN): 94%; growth at 10 µM (HL-60(TB)): -16%; growth at 0.1 µM (UACC-257): 83%; growth at 0.01 µM (LOX IMVI): 104%
